Assay outcomes from PubChem.
Apaf-1 act: activators of human Apaf-1 apoptosome, primary screen, biochemical, DEVD-Rh110 fluorescence, uHTS; activity change, negative = activation, % at 20 µM; Apoptotic protease-activating factor 1 (Homo sapiens), O14727; 330,000 tested, 0.31% active; Apaf-1 apoptosome caspase-3 activation; hits give low values;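 active means activity change at or below -40% at 20 µM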
Target sequence (O14727 whole entry, looked up): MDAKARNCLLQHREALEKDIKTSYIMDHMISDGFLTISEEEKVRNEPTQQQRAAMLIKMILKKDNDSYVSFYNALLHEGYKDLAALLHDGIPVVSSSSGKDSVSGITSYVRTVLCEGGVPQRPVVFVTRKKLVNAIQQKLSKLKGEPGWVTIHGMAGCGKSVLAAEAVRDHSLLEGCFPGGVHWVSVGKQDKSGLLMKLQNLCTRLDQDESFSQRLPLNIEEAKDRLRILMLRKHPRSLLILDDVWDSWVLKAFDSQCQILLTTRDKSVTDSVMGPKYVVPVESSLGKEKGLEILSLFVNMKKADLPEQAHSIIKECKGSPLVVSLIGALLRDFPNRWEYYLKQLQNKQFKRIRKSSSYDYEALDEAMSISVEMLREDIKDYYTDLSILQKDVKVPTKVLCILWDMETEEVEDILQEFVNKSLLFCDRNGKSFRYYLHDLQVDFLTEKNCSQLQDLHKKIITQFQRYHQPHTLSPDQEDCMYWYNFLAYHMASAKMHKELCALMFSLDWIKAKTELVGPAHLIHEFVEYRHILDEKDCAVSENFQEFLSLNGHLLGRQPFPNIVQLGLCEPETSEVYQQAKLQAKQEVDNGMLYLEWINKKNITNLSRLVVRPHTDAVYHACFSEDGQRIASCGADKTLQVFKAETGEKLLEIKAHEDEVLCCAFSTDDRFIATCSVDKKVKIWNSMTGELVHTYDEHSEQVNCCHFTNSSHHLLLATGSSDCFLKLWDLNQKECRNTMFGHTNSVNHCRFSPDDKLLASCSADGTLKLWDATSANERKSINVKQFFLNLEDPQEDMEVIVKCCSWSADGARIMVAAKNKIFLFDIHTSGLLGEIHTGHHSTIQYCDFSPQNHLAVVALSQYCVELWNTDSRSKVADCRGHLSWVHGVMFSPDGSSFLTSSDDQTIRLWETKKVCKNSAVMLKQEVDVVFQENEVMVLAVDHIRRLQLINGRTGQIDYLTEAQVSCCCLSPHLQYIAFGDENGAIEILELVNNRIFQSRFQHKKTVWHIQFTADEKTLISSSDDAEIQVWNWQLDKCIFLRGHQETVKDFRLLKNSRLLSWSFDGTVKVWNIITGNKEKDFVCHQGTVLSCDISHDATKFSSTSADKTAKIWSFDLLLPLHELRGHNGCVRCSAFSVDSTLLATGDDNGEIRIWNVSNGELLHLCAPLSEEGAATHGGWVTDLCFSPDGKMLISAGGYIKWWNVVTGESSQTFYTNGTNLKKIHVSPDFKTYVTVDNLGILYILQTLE
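system = biochemical Apaf-1 apoptosome reconstitution | buffer or medium = 20 mM HEPES pH 7.5 with CHAPS, BSA | also added = dATP and cytochrome c as apoptosome triggers, (Z-DEVD)2-Rh110 substrate | incubation = 30 min compound preincubation and 50 min reaction, both room temperature | measured by = fluorescence, 540 nm emission, 480 nm excitation | read-out basis = Caspase-3 cleavage activity downstream of Apaf-1 activation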
Rh110 act interf: Rh110 fluorescence interference by putative Apaf-1 activators, confirmation, artefact control for Apaf-1 activator project, biochemical, 20 µM | fluorescence interference (activity change), % at 20 µM, hits read low | shares compounds with Apaf-1 act | 980 tested, under 10 active | quenched caspase reaction, Ex480/Em540;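 active means mean activity change at or below -40% when tested at 20 µM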
Apaf-1 act conf: Apaf-1 activators, single-dose retest, confirmation, biochemical, fluorescence, DEVD-Rh110, 20 µM; shares compounds with Apaf-1 act; reconstituted apoptosome caspase-3 activity; hits give low values; activity change, negative = activation, % at 20 µM; 980 tested, 5% active; AID 504617, 2011;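 active means mean activity change at or below -40%, meaning activation of 40% or more, at 20 µM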
Apaf1 act interf: fluorescence interference of Apaf-1 activator hits, dose response, artefact control for Apaf-1 activator project; shares compounds with Apaf-1 act; fluorescence interference counterscreen, Apaf-1 activator assay; EC50, µM; 55 tested, under 10 active; call rule not given here
* = called active by the depositor; . = no result shown. Not all results are given here.

SMILES | Apaf-1 act | Rh110 act interf | Apaf-1 act conf | others
CCC[C@@H](CN1CCC[C@H]1CN1C(N)=NC[C@H]1CC(C)C)N1C[C@@H]([C@H](C)CC)N(CCCC2CCCC2)C1=N | 53.2 | . | .
C#CCOCCOCCOCCNc1nc(N2CCN(C(=O)CCCCCCCCCCNC(=O)[C@H]([C@@H](C)CC)n3cc(CCCCN=C(N)N)nn3)CC2)nc(N2CCN(C(=O)CCCCCCCCCCNC(=O)[C@H](CCCCN)n3cc(C)nn3)CC2)n1 | 73.2 | . | .
Cc1ccc(S(=O)(=O)/N=C2\C=C(Nc3ccc(O)cc3)C(=O)c3ccccc32)cc1 | 95.5 | . | .
Cc1cc(C)n(CC(C)C(=O)O)n1 (stereo unspecified) | -165.2* | 0.1 | -103.9* | Apaf1 act interf=>100
COc1ccc(C(=O)NCC(=O)OCc2ccc([N+](=O)[O-])cc2)cc1 | -69.9* | 11.8 | 11.0
Cc1cc(C(=O)N/N=C/c2c(C)[nH]n(-c3ccccc3)c2=O)n[nH]1 | 76.7 | . | .
O=C(Cc1ccccc1)NC1(O)C(=O)c2ccccc2C1=O | 85.4 | . | .
CC(C)(C)NC(=O)CC1C(=O)NCCN1Cc1c(F)cccc1Cl (stereo unspecified) | -40.7* | 1.1 | 6.7
O=C1C(Cl)=C(NCCN2CCOCC2)C(=O)c2ccccc21 | 46.4 | . | .
O=[N+]([O-])c1ccc(O)c(C=Nc2cccc3ncccc23)c1 | 90.5 | . | .
CCN(CC)S(=O)(=O)c1ccc(Cl)c(NC(=O)c2ccc(C#N)cc2)c1 | -270.3* | 5.7 | 16.1
CCCCC[n+]1ccn(C2=C([O-])c3ccccc3C(=O)/C2=N\S(=O)(=O)c2ccccc2)c1 | 52.9 | . | .
Cc1ccc(NC(=O)c2ccc(CN3CCc4ccccc4C3)cc2)cc1 | 48.1 | . | .
Fc1ccc(/C=N/Nc2nc3ccccc3[nH]2)cc1F | -64.5* | -4.5 | 13.1
CC(C)N1CCc2c(sc(NC(=O)c3ccc(S(=O)(=O)N4CCc5ccccc54)cc3)c2C(N)=O)C1 | 45.6 | . | .
CCOc1ccc(-n2nc3ccc(N)cc3n2)cc1 | 84.5 | . | .
N#Cc1c(NCCCO)nc(NCc2ccccc2)c2c1CCN(Cc1ccccc1)C2 | 69.0 | . | .
Clc1ccc(SCCOCCN2CCOCC2)cc1 | -53.5* | . | .
O=C1Cc2ccccc2C(=O)N1OCc1ccc(Cl)cc1Cl | 67.6 | . | .
COC(=O)CCC(=O)OC1(C)C(=O)C2=CN(C3CC3)C(c3ccc(OC)cc3)=CC2=C(Br)C1=O (stereo unspecified) | 61.3 | . | .
Oc1c(Br)cc(Br)cc1C=Nc1cccnc1 | 79.2 | . | .
Cc1ccc(NC(=O)CC(C)N2CCCC2)cc1 (stereo unspecified) | -78.7* | 10.5 | 13.2
CC(CNc1ccccc1O)C(=O)O (stereo unspecified) | -165.1* | 4.3 | -81.3* | Apaf1 act interf=>100
CNC[C@@H]1Oc2ccc(NS(=O)(=O)c3ccc(Cl)cc3)cc2C(=O)N([C@H](C)CO)C[C@@H]1C | 45.1 | . | .
Cc1cc(SCC2=NNC(=O)C2)c(Cl)cc1Cl | 47.1 | . | .
SMILES | Apaf-1 act | Rh110 act interf | Apaf-1 act conf | others
O=C(CCn1c2c(c3ccccc31)CCCC2)NNC(=O)c1ccc([N+](=O)[O-])cc1 | 80.9 | . | .
Cc1ccc2c(c1)C(=O)C(=O)N2Cc1ccc(Cl)cc1 | 40.0 | . | .
Cc1sc2ncnc(N3CCC(C(=O)N(C)CC(=O)Nc4ccccc4Cl)CC3)c2c1C | 59.9 | . | .
Cc1cc(NC(=O)c2cccc(S(=O)(=O)N3CCOCC3)c2)no1 | -49.7* | 2.4 | 9.1
O=C(NCCO)c1ccc2nc(-c3ccco3)c(-c3ccco3)nc2c1 | 77.6 | . | .
CCn1c(=O)c([N+](=O)[O-])c(NC2CCS(=O)(=O)C2)c2ccccc21 (stereo unspecified) | -162.4* | 12.0 | 11.5
Cc1cc(N2CCN(C)CC2)ccc1NC(=O)c1ccc(-c2ccc(Cl)cc2)o1 | 41.7 | . | .
Nc1ccc2nn(-c3ccccc3)nc2c1 | 93.2 | . | .
Cc1[nH]n(-c2ccccc2)c(=O)c1N=Nc1cccc(S(=O)(=O)N2CCOCC2)c1 | 45.7 | . | .
Cc1cc(Cl)ccc1NC(=O)c1ccc2c(c1)CCN2S(C)(=O)=O | -169.9* | -5.2 | 20.9
CN(Cc1ccc(F)cc1)Cc1nc(CCc2ccccc2)no1 | -142.6* | 1.4 | 10.3
CC(=O)[C@@H]1[C@@H]2C(=O)N(C3CCCCC3)C(=O)[C@@H]2C2c3ccccc3C=CN21 (stereo partly specified) | 84.1 | . | .
CC1CCCC(NC(=O)COC(=O)CCC(=O)c2cccs2)C1C (stereo unspecified) | -272.6* | 0.0 | 11.7
Cc1cc2oc3cc(NCCC4CCCN4C)ccc3c(=O)c2cc1C (stereo unspecified) | 43.5 | . | .
O=C1c2ccccc2C(=O)C1(O)O | 68.0 | . | .
Cc1cc(OC(=O)c2ccccc2)n(CCC#N)n1 | 43.2 | . | .
NC(=O)c1c(NC(=O)CCCn2cnc([N+](=O)[O-])n2)sc2c1CCCC2 | -90.3* | -1.0 | 16.0
O=C(CCN1CCN(C(c2ccccc2)c2ccccc2)CC1)N/N=C/c1ccc(O)cc1O | -235.8* | 8.2 | 13.7
CCCN(CC(=O)Nc1ccccc1C)C(=O)c1sc2ccccc2c1Cl | 60.6 | . | .
CCCN(C(=O)COC(=O)C12CCC(=O)N1c1ccccc1S2)c1c(N)n(Cc2ccccc2)c(=O)[nH]c1=O (stereo unspecified) | -50.2* | 3.7 | 14.2
O=C1C2(CCCC13COC(c1ccc(O)cc1)OC3)COC(c1ccc(O)cc1)OC2 (stereo unspecified) | -126.9* | 4.4 | -59.6* | Apaf1 act interf=>100
C#CCOCCOCCOCCNc1nc(N2CCN(C(=O)[C@H](CCCCN)n3cc([C@@H](N)CC(N)=O)nn3)CC2)nc(N2CCN(C(=O)[C@H](CCCCN)n3cc([C@@H](N)CC(N)=O)nn3)CC2)n1 | 55.2 | . | .
CCCCCCN(C(=O)CCCCCN1C(=O)NC(c2ccc(-c3ccccc3)cc2)C(C(=O)OCc2ccccc2)=C1C)C(C(=O)NCCCC)c1cccc(C(=O)OC)c1 (stereo unspecified) | 79.0 | . | .
CCOC(=O)CNc1ccc2c(c1)OCO2 | 40.0 | . | .
CCOC(=O)c1cc(C(=O)c2cccs2)n2ccc(C(C)=O)cc12 | 42.3 | . | .
SMILES | Apaf-1 act | Rh110 act interf | Apaf-1 act conf | others
Cc1ccc(Nc2nc(N)c([N+](=O)[O-])c(NCc3ccco3)n2)cc1 | -443.2* | 13.4 | 17.0
CC(C)c1ccc(-n2nc3ccc(N)cc3n2)cc1 | 63.1 | . | .
Fc1ccc(NC(=S)Nc2cccc3ccccc23)cc1F | 80.6 | . | .
Cc1ccc(S(=O)(=O)N2CCN(C(=O)COC(=O)c3ccc([N+](=O)[O-])o3)CC2)c(C)c1 | 59.3 | . | .
Cc1noc(/C=C/c2cccs2)c1S(=O)(=O)N1CCC(C(=O)NCCCN2CCC(C)CC2)CC1 | 40.0 | . | .
Cc1ccc(OCC(=O)N/N=C\c2c(C)n(C)c3ccccc23)c([N+](=O)[O-])c1 | 42.0 | . | .
CCCCCCCc1ccc(C2NC(=S)NC3=C2C(=O)c2ccccc23)cc1 (stereo unspecified) | 44.1 | . | .
CCc1ccc2[nH]c(C(=O)Nc3ccc(Br)c(C)n3)cc2c1 | -483.9* | 2.8 | 13.3
Cc1cc(N)ccc1N1CCCC1 | 65.1 | . | .
Cc1ccc(NC(=O)c2ncn(CC(=O)N[C@H](CO)Cc3c[nH]c4ccccc34)n2)cc1C | 74.3 | . | .
Cc1ccccc1OCCNc1cc(N2CC(C)NC(C)C2)ccc1[N+](=O)[O-] (stereo unspecified) | 56.5 | . | .
CC(C)C(=O)Nc1cccc(-c2cn3ccsc3n2)c1 | 67.1 | . | .
